Assay outcomes deposited in PubChem by Broad Institute.
An excerpt weighted towards active compounds, which were near 5.8% of everything screened.
Tcruzi prolif: blocks T. cruzi growth in NIH3T3 culture. T. cruzi beta-gal in NIH3T3, GalScreen luminescence, 90 h. 5.9% of 77,000 active. inhibition, % at 8.34 µM;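 active means mean inhibition above about 93%, with at least 55% of replicates each passing it, limit read from the data, passing the limit was not always enough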
KDM4C inh: KDM4C (human) demethylase inhibition | GST-KDM4C 2-372, H3K9me3 peptide, LANCE TR-FRET | inhibition, % at 12.5 µM | Q9H3R0 | 0.15% of 96,000 active | AID 720574;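 active means mean replicate inhibition above about 25%, with at least 55% of replicates also reaching it, limit read from the data, passing the limit was not always enough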
Target sequence (Q9H3R0 2-372 limits assumed): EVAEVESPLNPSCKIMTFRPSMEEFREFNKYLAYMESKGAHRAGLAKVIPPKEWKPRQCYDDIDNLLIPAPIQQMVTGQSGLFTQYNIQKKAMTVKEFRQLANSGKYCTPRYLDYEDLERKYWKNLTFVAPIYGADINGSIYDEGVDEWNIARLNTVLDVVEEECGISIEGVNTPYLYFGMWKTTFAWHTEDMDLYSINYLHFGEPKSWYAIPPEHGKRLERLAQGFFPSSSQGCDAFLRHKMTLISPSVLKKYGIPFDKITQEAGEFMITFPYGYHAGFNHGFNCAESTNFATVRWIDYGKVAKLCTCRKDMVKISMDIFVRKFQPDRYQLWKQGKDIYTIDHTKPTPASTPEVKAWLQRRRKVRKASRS
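Assay system: GST-GASC-1 enzyme fragment 2-372 | Amount: 10 nM enzyme | Medium: HEPES buffer, pH 7.5, plus ascorbate | Reagent: H3K9me3 peptide substrate, Fe(II), 2-oxoglutarate | Doses: Single-point compound screen | Incubation: 30 min demethylation and 1 h detection at room temperature | Measured by: LANCE TR-FRET, excitation 340 nm, emissions 618 and 671 nm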
IDH1 mut inh: blocks human IDH1 R132H reductase activity. inhibition, % at 10 µM. diaphorase/resazurin fluorescence, 60 min. O75874. 0.18% of 70,000 active; in the data active means inhibition above about 34%
Pf Dd2 inh: P. falciparum Dd2 growth inhibition | SYBR Green, 72 h; active compounds read low | activity change, % at 10 µM | 2.3% of 94,000 active | AID 1159554; in the data active means activity change below about -80%
Hits are given with their value; - = inactive; . = no result shown; ! = not active in a repeat.

SMILES | Tcruzi prolif | KDM4C inh | IDH1 mut inh | Pf Dd2 inh
CCN(CC(=O)Nc1cccc(Cl)c1C)S(=O)(=O)c1ccc(OC)cc1 | . | . | - | .
C[C@@H]1CCCCO[C@H](CN(C)Cc2ccc(Cl)c(Cl)c2)[C@@H](C)CN([C@H](C)CO)C(=O)c2cc(NC(=O)CCCCCC(=O)Nc3ccccc3N)ccc2O1 | . | - | - | -90
N#Cc1ccc(-c2ccc3c(c2)[C@H]2[C@H](CCN2C(=O)C2CCCC2)[C@H](CO)N3)cc1 | . | . | . | -86
C=CCN1C(=O)[C@@]2(O[C@@H](CCn3cc(CCO)nn3)[C@H]([Si](C)(C)c3ccc(OC)cc3)[C@H]2C)c2cc(NC(=O)c3ccc(OC)cc3)ccc21 | . | . | 66 | .
C[C@@H]1CN([C@@H](C)CO)C(=O)c2cc(NC(=O)Nc3ccccc3)ccc2O[C@@H](C)CCCCO[C@H]1CN(C)S(=O)(=O)c1ccc(Cl)cc1 | - | - | - | -83
COc1ccc(S(=O)(=O)N(C)C[C@H]2Oc3cc(C4=CCCC4)ccc3S(=O)(=O)N([C@H](C)CO)C[C@@H]2C)cc1 | - | - | - | -
CCCN1[C@H](CO)[C@H](c2ccc(C3=CCCC3)cc2)[C@H]1CN(C(C)=O)C1CCCC1 | . | - | . | -95
C[C@H](CO)N1C[C@H](C)[C@@H](CN(C)Cc2ccc(C(=O)Nc3ccccc3N)cc2)Oc2c(NS(=O)(=O)c3ccccc3)cccc2C1=O | . | - | - | -
COc1ccc(CN(C)C[C@H]2OCCCC[C@H](C)Oc3ccc(NS(=O)(=O)c4ccc(OC)cc4)cc3C(=O)N([C@@H](C)CO)C[C@H]2C)cc1 | . | - | - | -83
C[C@@H]1CN([C@@H](C)CO)C(=O)c2cccc(NC(=O)CCCCCC(=O)Nc3ccccc3N)c2O[C@H]1CN(C)Cc1ccc(-c2ccccc2)cc1 | . | - | - | -91
CCN(CC(=O)Nc1cccc([N+](=O)[O-])c1C)S(=O)(=O)c1ccc(Br)cc1 | . | . | - | .
COc1ccc2c3c([nH]c2c1)[C@H](CO)N(Cc1ccccc1)CC31CN(C(=O)Cc2ccccc2)C1 | . | . | . | -
COc1ccc(C#Cc2cnc3c(c2)C(=O)N([C@H](C)CO)C[C@H](C)[C@H](CN(C)S(C)(=O)=O)O3)cc1OC | - | - | - | -
CCCc1cn(CC[C@H]2CC[C@@H](NS(=O)(=O)c3ccc(-c4ccccc4)cc3)[C@@H](CO)O2)nn1 | - | - | - | -94
C[C@@H]1CN([C@@H](C)CO)S(=O)(=O)c2ccc(C3=CCCCC3)cc2O[C@H]1CN(C)C(=O)Cc1cccnc1 | - | - | 45.1 | -
C[C@@H]1CN([C@@H](C)CO)S(=O)(=O)c2ccc(-c3ccccc3)cc2O[C@H]1CN(C)Cc1cccnc1 | 103.2 | - | 66.2 | -
COc1ccc2c3c(n(C)c2c1)[C@@H](CO)N(C(=O)c1ccc(F)cc1)CC31CCN(C(=O)Nc2ccc(F)cc2)CC1 | . | - | . | -87
C[C@H](CO)N1C[C@H](C)[C@@H](CN(C)S(=O)(=O)c2cccs2)OCCCC[C@H](C)Oc2ccc(NS(=O)(=O)c3ccc(Cl)cc3)cc2C1=O | - | - | - | -
COc1ccc(S(=O)(=O)Nc2cccc3c2O[C@H](CN(C)Cc2ccc(-c4ccccc4)cc2)[C@@H](C)CN([C@H](C)CO)C3=O)cc1 | . | - | . | -91
COc1ccc(C#Cc2cnc3c(c2)C(=O)N([C@H](C)CO)C[C@H](C)[C@H](CN(C)S(=O)(=O)c2cccc(F)c2)O3)cc1OC | - | - | . | -87.4
CCC(SC1=NCCS1)C(=O)Nc1ccc(NC(C)=O)cc1 (stereo not given) | . | . | - | .
CN1c2ccc(C#Cc3cccnc3)cc2[C@@H]2[C@@H](CCN2S(=O)(=O)c2ccccc2F)[C@@H]1CO | - | - | . | -88
O=C(NC[C@H]1[C@H](c2ccccc2)[C@@H](CO)N1Cc1ccccn1)C1CCCC1 | - | - | . | -
C[C@@H]1CCCCO[C@@H](CN(C)S(=O)(=O)c2ccc(F)cc2)[C@H](C)CN([C@@H](C)CO)C(=O)c2cc(NC(=O)Nc3ccc4c(c3)OCO4)ccc2O1 | - | - | . | -
C[C@H]1CN([C@@H](C)CO)C(=O)c2c(c3ccccc3n2C)-c2ccccc2CO[C@@H]1CN(C)Cc1cccc(O)c1 | . | - | . | -89
SMILES | Tcruzi prolif | KDM4C inh | IDH1 mut inh | Pf Dd2 inh
COc1cc([N+](=O)[O-])ccc1NC(=O)CN(C)S(=O)(=O)c1ccccc1 | . | . | - | .
COc1ccccc1C#Cc1ccc2c(c1)[C@H]1[C@H](CCN1C(=O)c1ccc(F)cc1)[C@@H](CO)N2 | . | - | . | -
CO[C@@H]1CN(C)C(=O)c2cc(NC(=O)c3cccc(F)c3)ccc2OC[C@H](C)N(C(C)=O)C[C@H]1C | - | 65 | 98 | .
Cc1ccc(NC(=O)CCN2C(=O)c3ccccc3C2=O)cc1[N+](=O)[O-] | . | . | - | .
COc1ccc([N+](=O)[O-])cc1NC(=O)C1(c2ccc(OC)c(OC)c2)CCCCC1 | . | . | - | .
C[C@H]1CN([C@@H](C)CO)C(=O)c2c(c3ccccc3n2C)-c2ccccc2CO[C@@H]1CN(C)Cc1ccc(Cl)c(Cl)c1 | . | - | . | -88
COc1ccc(-c2nc(SCc3ccc(OC)c([N+](=O)[O-])c3)n[nH]2)cc1 | . | . | - | .
CCC1=Nc2cc(C(=O)N(C)Cc3ccccc3)ccc2Sc2ccc(C)cc21 | . | . | - | .
O=C(CN(C1CCCCC1)S(=O)(=O)c1ccc(Cl)cc1)Nc1ccccc1F | . | . | - | .
C[C@@H]1CN([C@@H](C)CO)C(=O)c2cccc(NC(=O)NC3CCCCC3)c2O[C@@H]1CN(C)Cc1ccc(C(=O)Nc2ccccc2N)cc1 | - | - | . | -90
COc1ccc(S(=O)(=O)N(C)C[C@@H]2OCCCC[C@@H](C)Oc3ccc(NC(=O)Nc4ccc5c(c4)OCO5)cc3C(=O)N([C@H](C)CO)C[C@@H]2C)cc1 | - | - | . | -84
C[C@H](CO)N1C[C@H](C)[C@@H](CN(C)Cc2ccc(C(F)(F)F)cc2)OCCCC[C@H](C)Oc2ccc(NC(=O)Nc3ccc(C(F)(F)F)cc3)cc2C1=O | - | - | . | -
COC(=O)C[C@@H]1CC[C@@H]2[C@@H](COc3ccc(NS(=O)(=O)c4cccc(F)c4)cc3C(=O)N2C)O1 | - | - | . | -
O=C(CSc1nc2ccccc2o1)N1N=CCC1c1ccccc1 (stereo not given) | . | . | - | .
COc1ccc(-c2nnc(SCC(=O)Nc3ccc(Br)c(C)c3C)n2C)cc1 | . | . | - | .
COc1ccccc1-c1ccccc1[C@@H]1[C@@H](C#N)N(C(=O)C2CC2)[C@@H]1CO | . | - | . | -98
O=C(CN1CCOCC1)N[C@H]1CC[C@H](CCNC(=O)C2CCC2)O[C@H]1CO | - | 85.4 | 73.3 | -
C[C@@H]1CN([C@H](C)CO)C(=O)c2cc(NC(=O)Nc3cccc4ccccc34)ccc2O[C@@H](C)CCCCO[C@@H]1CN(C)S(=O)(=O)c1cn(C)cn1 | - | - | . | -88.1
CC(C)C#Cc1ccc2c(c1)O[C@@H](CN(C)C)[C@@H](C)CN([C@H](C)CO)S2(=O)=O | . | 60.3 | 74.5 | -
COc1ccc(NC(=O)N2CC(=O)N3[C@@H](CO)[C@H](c4ccc(C#CCC5CCCC5)cc4)[C@@H]3C2)cc1 | . | - | . | -90.4
CCCC#Cc1ccc2c(c1)O[C@@H](CN(C)S(C)(=O)=O)[C@H](C)CN([C@H](C)CO)S2(=O)=O | - | - | - | -
N#Cc1cc2c(nc1SCC(=O)Nc1ccc(Cl)cc1)CCCCCC2 | . | . | - | .
COc1ccc(CN2CC3(CN(C(=O)Cc4ccccc4)C3)c3c([nH]c4cc(OC)ccc34)[C@@H]2CO)cc1 | . | - | . | -86
